In ChEMBL document CHEMBL1154716, “Synthesis of some new S-triazine based chalcones and their derivatives as potent antimicrobial agents” (2010):
In brackets after ≈: the same amount, converted by molar mass. Activity calls are given as the source filed them. No cut-off for these calls is given here.

What was measured:
Bacillus cereus [1] = assay: Antimicrobial activity against Bacillus cereus at 10 ug/disk after 24 hrs by disk diffusion assay; format: functional
How it was run: (§1)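 Disc diffusion on 4 mm filter discs. Bacteria are grown overnight in LB at 28 C, then adjusted in saline to 1.0 × 10^5 cfu/ml. The suspension is mixed into top agar over peptone agar plates. Plates are incubated 24 h at 28 C, and growth-inhibition zone diameter is measured. Streptomycin and ampicillin controls are applied from a 1 mg/ml stock. Tests are done in duplicate.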

Micrococcus flavus [2] = assay: Antimicrobial activity against Micrococcus flavus at 10 ug/disk after 24 hrs by disk diffusion assay; format: functional; how it was run: as §1
Staphylococcus aureus [3] = assay: Antimicrobial activity against Staphylococcus aureus at 10 ug/disk after 24 hrs by disk diffusion assay; format: functional; how it was run: as §1
Escherichia coli [4] = assay: Antimicrobial activity against Escherichia coli at 10 ug/disk after 24 hrs by disk diffusion assay; format: functional; how it was run: as §1
Pseudomonas aeruginosa [5] = assay: Antimicrobial activity against Pseudomonas aeruginosa at 10 ug/disk after 24 hrs by disk diffusion assay; format: functional; how it was run: as §1
Enterobacter cloacae [6] = assay: Antimicrobial activity against Enterobacter cloacae at 10 ug/disk after 24 hrs by disk diffusion assay; format: functional; how it was run: as §1
Salmonella typhimurium [7] = assay: Antimicrobial activity against Salmonella Typhimurium at 10 ug/disk after 24 hrs by disk diffusion assay; format: functional, organism-based; conditions: Salmonella enterica subsp. enterica serovar Typhimurium; how it was run: as §1
Listeria monocytogenes [8] = assay: Antimicrobial activity against Listeria monocytogenes at 10 ug/disk after 24 hrs by disk diffusion assay; format: functional; how it was run: as §1
Bacillus cereus [9] = assay: Antimicrobial activity against Bacillus cereus at 1 umol/disk after 24 hrs by disk diffusion assay; format: functional; how it was run: as §1
Micrococcus flavus [10] = assay: Antimicrobial activity against Micrococcus flavus at 1 umol/disk after 24 hrs by disk diffusion assay; format: functional; how it was run: as §1
Staphylococcus aureus [11] = assay: Antimicrobial activity against Staphylococcus aureus at 1 umol/disk after 24 hrs by disk diffusion assay; format: functional; how it was run: as §1
Escherichia coli [12] = assay: Antimicrobial activity against Escherichia coli at 1 umol/disk after 24 hrs by disk diffusion assay; format: functional; how it was run: as §1
Pseudomonas aeruginosa [13] = assay: Antimicrobial activity against Pseudomonas aeruginosa at 1 umol/disk after 24 hrs by disk diffusion assay; format: functional; how it was run: as §1
Enterobacter cloacae [14] = assay: Antimicrobial activity against Enterobacter cloacae at 1 umol/disk after 24 hrs by disk diffusion assay; format: functional; how it was run: as §1
Salmonella typhimurium [15] = assay: Antimicrobial activity against Salmonella Typhimurium at 1 umol/disk after 24 hrs by disk diffusion assay; format: functional, organism-based; conditions: Salmonella enterica subsp. enterica serovar Typhimurium; how it was run: as §1
Listeria monocytogenes [16] = assay: Antimicrobial activity against Listeria monocytogenes at 1 umol/disk after 24 hrs by disk diffusion assay; format: functional; how it was run: as §1
Bacillus cereus [17] = assay: Antimicrobial activity against Bacillus cereus at 1 umol/spot after 18 hrs by TLC-bioautographic method; format: functional
How it was run: (§2)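 TLC bioautography. Samples are spotted on silica gel TLC plates, then sprayed with bacteria (1.0 × 10^5 cfu/ml) in tryptic soy broth. Plates are incubated 18 h at 37 C and sprayed with 3% aqueous p-iodonitrotetrazolium violet. After a further 3 h, growth is stopped with 70% EtOH. White zones on a pink background are scored as inhibition-zone diameter with standard errors.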

Micrococcus flavus [18] = assay: Antimicrobial activity against Micrococcus flavus at 1 umol/spot after 18 hrs by TLC-bioautographic method; format: functional; how it was run: as §2
Staphylococcus aureus [19] = assay: Antimicrobial activity against Staphylococcus aureus at 1 umol/spot after 18 hrs by TLC-bioautographic method; format: functional; how it was run: as §2
Escherichia coli [20] = assay: Antimicrobial activity against Escherichia coli at 1 umol/spot after 18 hrs by TLC-bioautographic method; format: functional; how it was run: as §2
Pseudomonas aeruginosa [21] = assay: Antimicrobial activity against Pseudomonas aeruginosa at 1 umol/spot after 18 hrs by TLC-bioautographic method; format: functional; how it was run: as §2
Enterobacter cloacae [22] = assay: Antimicrobial activity against Enterobacter cloacae at 1 umol/spot after 18 hrs by TLC-bioautographic method; format: functional; how it was run: as §2
Salmonella typhimurium [23] = assay: Antimicrobial activity against Salmonella Typhimurium at 1 umol/spot after 18 hrs by TLC-bioautographic method; format: functional; conditions: Salmonella enterica subsp. enterica serovar Typhimurium; how it was run: as §2
Listeria monocytogenes [24] = assay: Antimicrobial activity against Listeria monocytogenes at 1 umol/spot after 18 hrs by TLC-bioautographic method; format: functional; how it was run: as §2
Bacillus cereus [25] = assay: Antimicrobial activity against Bacillus cereus after 24 hrs by microdilution technique; format: functional
How it was run: (§3)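 Broth microdilution in LB medium. Inoculum is 1.0 × 10^4 cfu per well, from a saline-adjusted suspension of 1.0 × 10^5 cfu/ml. Compounds are dissolved in DMSO. Incubated 24 h at 28 C. MIC is the lowest concentration with no visible growth under a binocular microscope. MBC is read by subculture into fresh broth for 72 h, with no growth taken as 99.5% kill. OD is read at 655 nm.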

Micrococcus flavus [26] = assay: Antimicrobial activity against Micrococcus flavus after 24 hrs by microdilution technique; format: functional; how it was run: as §3
Staphylococcus aureus [27] = assay: Antimicrobial activity against Staphylococcus aureus after 24 hrs by microdilution technique; format: functional; how it was run: as §3
Escherichia coli [28] = assay: Antimicrobial activity against Escherichia coli after 24 hrs by microdilution technique; format: functional; how it was run: as §3
Pseudomonas aeruginosa [29] = assay: Antimicrobial activity against Pseudomonas aeruginosa after 24 hrs by microdilution technique; format: functional; how it was run: as §3
Enterobacter cloacae [30] = assay: Antimicrobial activity against Enterobacter cloacae after 24 hrs by microdilution technique; format: functional; how it was run: as §3
Salmonella typhimurium [31] = assay: Antimicrobial activity against Salmonella Typhimurium after 24 hrs by microdilution technique; format: functional, Salmonella enterica subsp. enterica serovar Typhimurium; conditions: Salmonella enterica; how it was run: as §3
Listeria monocytogenes [32] = assay: Antimicrobial activity against Listeria monocytogenes after 24 hrs by microdilution technique; format: functional; how it was run: as §3

In the case of `CC(=O)N1N=C(c2ccc(Nc3nc(Nc4ccccc4)nc(Nc4ccccc4)n3)cc2)CC1c1cccs1` (stereo not given), the “inhibition zone (IZ)” value (Bacillus cereus [1]) is reported as “inactive”, the “inhibition zone (IZ)” value (Micrococcus flavus [2]) is reported as “inactive” and the “inhibition zone (IZ)” value (Staphylococcus aureus [3]) is reported as “inactive”. The “inhibition zone (IZ)” value (Escherichia coli [4]) was “inactive”, the “inhibition zone (IZ)” value (Pseudomonas aeruginosa [5]) was “inactive” and the “inhibition zone (IZ)” value (Enterobacter cloacae [6]) was “inactive”. For the same compound, the “inhibition zone (IZ)” value (Salmonella typhimurium [7]) was “inactive”, the “inhibition zone (IZ)” value (Listeria monocytogenes [8]) was “inactive” and the “inhibition zone (IZ)” value (Bacillus cereus [9]) was “inactive”. For the same compound, the “inhibition zone (IZ)” value (Micrococcus flavus [10]) was “inactive”, the “inhibition zone (IZ)” value (Staphylococcus aureus [11]) was “inactive” and the “inhibition zone (IZ)” value (Escherichia coli [12]) was “inactive”. The “inhibition zone (IZ)” value (Pseudomonas aeruginosa [13]) was “inactive”, the “inhibition zone (IZ)” value (Enterobacter cloacae [14]) was “inactive” and the “inhibition zone (IZ)” value (Salmonella typhimurium [15]) was “inactive”. For the same compound, the “inhibition zone (IZ)” value (Listeria monocytogenes [16]) was “inactive”, the “inhibition zone (IZ)” value (Bacillus cereus [17]) was 0.08 millimeter and the “inhibition zone (IZ)” value (Micrococcus flavus [18]) was “inactive”. The “inhibition zone (IZ)” value (Staphylococcus aureus [19]) was “inactive”, the “inhibition zone (IZ)” value (Escherichia coli [20]) was “inactive” and the “inhibition zone (IZ)” value (Pseudomonas aeruginosa [21]) was “inactive”. For the same compound, the “inhibition zone (IZ)” value (Enterobacter cloacae [22]) was 0.1 millimeter, the “inhibition zone (IZ)” value (Salmonella typhimurium [23]) was “inactive” and the “inhibition zone (IZ)” value (Listeria monocytogenes [24]) was 0.08 millimeter. The MBC (Bacillus cereus [25]) was 376 µM (≈ 206 µg/mL), the MIC (Bacillus cereus [25]) was 188 µM (≈ 103 µg/mL) and the MBC (Micrococcus flavus [26]) was 376 µM (≈ 206 µg/mL). For the same compound, the MIC (Micrococcus flavus [26]) was 188 µM (≈ 103 µg/mL), the MBC (Staphylococcus aureus [27]) was 732 µM (≈ 400 µg/mL) and the MIC (Staphylococcus aureus [27]) was 376 µM (≈ 206 µg/mL). The MBC (Escherichia coli [28]) was 376 µM (≈ 206 µg/mL), the MIC (Escherichia coli [28]) was 188 µM (≈ 103 µg/mL) and the MBC (Pseudomonas aeruginosa [29]) was 732 µM (≈ 400 µg/mL). For the same compound, the MIC (Pseudomonas aeruginosa [29]) was 376 µM (≈ 206 µg/mL), the MBC (Enterobacter cloacae [30]) was 732 µM (≈ 400 µg/mL) and the MIC (Enterobacter cloacae [30]) was 732 µM (≈ 400 µg/mL). For the same compound, the MBC (Salmonella typhimurium [31]) was 732 µM (≈ 400 µg/mL), the MIC (Salmonella typhimurium [31]) was 376 µM (≈ 206 µg/mL) and the MBC (Listeria monocytogenes [32]) was 732 µM (≈ 400 µg/mL). For the same compound, the MIC (Listeria monocytogenes [32]) was 732 µM (≈ 400 µg/mL).

With `O=C(/C=C/c1cccs1)c1ccc(Nc2nc(Nc3ccccc3)nc(Nc3ccccc3)n2)cc1` the “inhibition zone (IZ)” value (Bacillus cereus [1]) was “inactive”, the “inhibition zone (IZ)” value (Micrococcus flavus [2]) was “inactive” and the “inhibition zone (IZ)” value (Staphylococcus aureus [3]) was “inactive”. For the same compound, the “inhibition zone (IZ)” value (Escherichia coli [4]) was “inactive”, the “inhibition zone (IZ)” value (Pseudomonas aeruginosa [5]) was “inactive” and the “inhibition zone (IZ)” value (Enterobacter cloacae [6]) was “inactive”. For the same compound, the “inhibition zone (IZ)” value (Salmonella typhimurium [7]) was “inactive”, the “inhibition zone (IZ)” value (Listeria monocytogenes [8]) was “inactive” and the “inhibition zone (IZ)” value (Bacillus cereus [9]) was “inactive”. For the same compound, the “inhibition zone (IZ)” value (Micrococcus flavus [10]) was “inactive”, the “inhibition zone (IZ)” value (Staphylococcus aureus [11]) was “inactive” and the “inhibition zone (IZ)” value (Escherichia coli [12]) was “inactive”. The “inhibition zone (IZ)” value (Pseudomonas aeruginosa [13]) was “inactive”, the “inhibition zone (IZ)” value (Enterobacter cloacae [14]) was “inactive” and the “inhibition zone (IZ)” value (Salmonella typhimurium [15]) was “inactive”. The “inhibition zone (IZ)” value (Listeria monocytogenes [16]) was “inactive”, the “inhibition zone (IZ)” value (Bacillus cereus [17]) was “inactive” and the “inhibition zone (IZ)” value (Micrococcus flavus [18]) was “inactive”. The “inhibition zone (IZ)” value (Staphylococcus aureus [19]) was “inactive”, the “inhibition zone (IZ)” value (Escherichia coli [20]) was “inactive” and the “inhibition zone (IZ)” value (Pseudomonas aeruginosa [21]) was “inactive”. For the same compound, the “inhibition zone (IZ)” value (Enterobacter cloacae [22]) was 0.08 millimeter, the “inhibition zone (IZ)” value (Salmonella typhimurium [23]) was “inactive” and the “inhibition zone (IZ)” value (Listeria monocytogenes [24]) was 0.08 millimeter. It also gave an MBC (Bacillus cereus [25]) of 408 µM (≈ 200 µg/mL), an MIC (Bacillus cereus [25]) of 204 µM (≈ 100 µg/mL) and an MBC (Micrococcus flavus [26]) of 408 µM (≈ 200 µg/mL). The MIC (Micrococcus flavus [26]) was 204 µM (≈ 100 µg/mL), the MBC (Staphylococcus aureus [27]) was 816 µM (≈ 400 µg/mL) and the MIC (Staphylococcus aureus [27]) was 408 µM (≈ 200 µg/mL). It also gave an MBC (Escherichia coli [28]) of 816 µM (≈ 400 µg/mL), an MIC (Escherichia coli [28]) of 408 µM (≈ 200 µg/mL) and an MBC (Pseudomonas aeruginosa [29]) of 816 µM (≈ 400 µg/mL). It also gave an MIC (Pseudomonas aeruginosa [29]) of 408 µM (≈ 200 µg/mL), an MBC (Enterobacter cloacae [30]) of 408 µM (≈ 200 µg/mL) and an MIC (Enterobacter cloacae [30]) of 204 µM (≈ 100 µg/mL). It also gave an MBC (Salmonella typhimurium [31]) of 816 µM (≈ 400 µg/mL), an MIC (Salmonella typhimurium [31]) of 408 µM (≈ 200 µg/mL) and an MBC (Listeria monocytogenes [32]) of 816 µM (≈ 400 µg/mL). For the same compound, the MIC (Listeria monocytogenes [32]) was 408 µM (≈ 200 µg/mL).
